ChEMBL document CHEMBL4715729, “UPLC-QTOFMS(E)-Guided Dereplication of the Endangered Chinese Species Garcinia paucinervis to Identify Additional Benzophenone Derivatives” (J Nat Prod, 2016)
pIC50: −log10 of the molar value.

Experiments:
Format in all cases: functional, cell-based
MCF7 = experiment: Cytotoxicity against human MCF7 cells assessed as reduction in cell viability measured after 48 hrs by WST assay; details: MCF7, 48 h
How it was run: (§1)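 Cells grown at 37 °C, 5% CO2 with 10% fetal calf serum and penicillin/streptomycin: MCF7 and MDA-MB-231 in DMEM glucose, SKBR3 in DMEM F12 glutamine. Seeded at 12×10^3 cells/well, dosed after 24 h at 5–200 μM from DMSO stocks (DMSO […]) for 48 h. Doxorubicin positive control. Read-out was 10% WST for 1 h in the dark, absorbance at 440 nm. Triplicate, % inhibition versus control, IC50 estimated.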

SK-BR-3 = experiment: Cytotoxicity against human SK-BR-3 cells assessed as reduction in cell viability measured after 48 hrs by WST assay; details: SK-BR-3, 48 h; how it was run: as §1
MDA-MB-231 = experiment: Cytotoxicity against human MDA-MB-231 cells assessed as reduction in cell viability measured after 48 hrs by WST assay; details: MDA-MB-231, 48 h; how it was run: as §1

Measured: pIC50

CC(C)=CCC/C(C)=C/CC1(CC=C(C)C)C(=O)C(C(=O)c2ccc(O)c(O)c2)=C2OC(C)(C)C(O)C3OC23C1=O (stereo not given)
> 5.00: all assays above

CC(C)=CCC/C(C)=C/C[C@]1(CC=C(C)C)C(=O)C2=C(OC(C)(C)C[C@H]2c2occc(=O)c2O)C(C(=O)c2ccc(O)c(O)c2)=C1O
> 5.00: all assays above

CC(C)=CCC/C(C)=C/C[C@]1(CC=C(C)C)C(=O)C(O)=C(C(=O)c2ccc(O)c(O)c2)C1=O
> 5.00: all assays above

CC(C)=CCC/C(C)=C/CC1(CC=C(C)C)C(=O)C(C(=O)c2ccc(O)c(O)c2)=C2OC(C)(C)CC3OC23C1=O (stereo not given)
> 5.00: all assays above

CC(C)=CCC/C(C)=C/C[C@@]1(CC=C(C)C)C(=O)C2=C(OC(C)(C)C[C@H]2c2occc(=O)c2O)C(C(=O)c2ccc(O)c(O)c2)=C1O
> 5.00: all assays above
